Screening data: PubChem BioAssay, Broad Institute
E-selectin induc: E-selectin induction in HUVECs, primary screen, imaging, HUVEC, immunofluorescence imaging, single point | P16581 | normalized: neutral wells 0, TNF-alpha wells 100 | activation, % at 7.58 µM | 260,000 tested, 0.37% active | AID 686992, 2013;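 active = mean E-selectin-positive cell signal at least 10% of the positive control, reached in at least 60% of replicates, without over 20% cell loss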
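Read-out: % PE-positive cells | Test system: HUVEC | Doses: One compound dose added by pin transfer | Buffer or medium: EGM-2 over gelatin coat | Signal: Immunofluorescence imaging | Benchmarks: TNF-alpha, DMSO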
FGF22 binding: binders of human FGF22 protein, primary screen, FGF22 synaptogenesis inhibitor project, biophysical, thermal shift, single point | Fibroblast growth factor 22 (Homo sapiens), Q9HCT0 | recombinant FGF22 thermal shift, SYPRO orange fluorescence; percent of sucrose octasulfate shift, DMSO zero | activity (Tm shift, normalised), % at 9.99 µM | 340,000 tested, 1.5% active | AID 651658, 2012;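 active = mean Tm shift, scaled 0 neutral to 100 positive control, at about 1.3% or above, every replicate too, limit read from the data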
Target sequence (Q9HCT0 whole entry, looked up): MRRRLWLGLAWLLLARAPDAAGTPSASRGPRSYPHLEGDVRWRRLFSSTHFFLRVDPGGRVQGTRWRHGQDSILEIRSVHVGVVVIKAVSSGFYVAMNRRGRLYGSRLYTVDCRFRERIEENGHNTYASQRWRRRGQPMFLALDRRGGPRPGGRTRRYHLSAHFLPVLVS
Ecoli rRNA inh: reduced GFP signal of wild-type E. coli, primary screen, bacterial rRNA inhibitor project, GFP/RFP fluorescence, OD600, single point; AID 720706, 2013; GFP signal change (wild-type ribosome), % (test concentration not listed); 350,000 tested, 1.6% active; E. coli WT GFP vs humanized-ribosome RFP mutants, 24 h; active compounds read low; DMSO median 0, no signal -100;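 active = significant combined selectivity score with lowered wild-type GFP, culture density cut under 30%, mutant RFP and density less affected; inactive = any of these conditions unmet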
SIRT5 inh: SIRT5 desuccinylase inhibitors, primary screen, biochemical, fluorescence imaging, single point, set 5. NAD-dependent protein deacylase sirtuin-5, mitochondrial (Homo sapiens), Q9NXA8. Purified SirT5, succinyl-peptide AMC, trypsin-coupled fluorescence. inhibition, % at 15 µM. 330,000 tested, 1.1% active; in the data active = inhibition above about 15%
Target sequence (Q9NXA8 whole entry, looked up): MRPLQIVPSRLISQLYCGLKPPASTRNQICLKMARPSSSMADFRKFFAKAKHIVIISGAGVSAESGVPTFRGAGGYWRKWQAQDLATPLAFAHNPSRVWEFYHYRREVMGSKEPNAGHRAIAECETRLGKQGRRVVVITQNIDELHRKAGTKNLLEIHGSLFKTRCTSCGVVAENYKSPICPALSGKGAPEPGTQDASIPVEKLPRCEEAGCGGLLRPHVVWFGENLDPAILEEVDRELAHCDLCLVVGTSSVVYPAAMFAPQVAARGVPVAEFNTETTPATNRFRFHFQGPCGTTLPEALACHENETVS
FN deposit inh: inhibitors of fibronectin matrix deposition, primary screen, AH1F cells, Alexa488-fibronectin fluorescence, plate reader. AH1F fibroblasts, overnight. inhibition, % at 12.6 µM. 350,000 tested, 0.086% active;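 active = mean inhibition across replicates of 30% or more, regardless of how many single replicates reach that level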;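 also: positive control wells lacked labelled fibronectin entirely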
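Schedule: 1 h cell adhesion before compound, then overnight fibronectin incubation; test system: AH1F fibroblast monolayer depositing Alexa488-labelled fibronectin into matrix; quantity: 10000 AH1F cells per well; probe or stimulus: fluorescent fibronectin at 24 nM final; signal: fluorescence, ex 485 nm, em 525 nm; evaluation: percent inhibition as loss of matrix-bound fibronectin fluorescence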
Statin myotox sup: suppressors of statin myotoxicity in C2C12 myotubes, primary screen, cell-based, single point, plate reader; C2C12 myotubes + simvastatin, ATP luminescence, 48 h; scaled: DMSO 0, geranylgeraniol control 100; rescue of ATP level, % at 7.49 µM; 330,000 tested, 0.78% active;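 active = mean ATP rescue above about 67%, or every replicate alone reaching that limit, limit read from the data, passing the limit was not always enough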;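 also: myotubes were challenged with 10 µM simvastatin during compound exposure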
The depositor's hits bear a star; . = no result given; ! = not active in a repeat. Only some compounds are listed: those with a hit (about 4% of all), similar ones and a draw of the others.

SMILES	E-selectin induc	FGF22 binding	Ecoli rRNA inh	SIRT5 inh	FN deposit inh	Statin myotox sup
C[C@H](CO)N1C[C@H](C)[C@@H](CN(C)Cc2ccc(C(F)(F)F)cc2)Oc2ccc(NC(=O)Cn3cnnn3)cc2C1=O	2	0	2	-6	-6	17
O=C(C1CC1)N1CCCCN2[C@H](CO)[C@@H](c3ccc(C#CC4CC4)cc3)[C@@H]2C1	.	0	.	9	.	.
CC(=O)N(C)C[C@H]1Oc2c(NS(C)(=O)=O)cccc2C(=O)N(C)C[C@@H]1C	.	.	-2	.	2	.
CNC[C@@H]1Oc2ccc(NC(=O)Nc3ccc(OC)cc3)cc2C(=O)N([C@H](C)CO)C[C@H]1C	-5	1	3	2	.	4
C[C@@H]1CN([C@H](C)CO)C(=O)c2cc(NS(=O)(=O)c3ccccc3)ccc2O[C@@H](C)CCCCO[C@@H]1CN(C)Cc1ccc(Cl)c(Cl)c1	0	1	2	15*!	-2	.
CO[C@H]1CN(C)C(=O)c2ccc(NC(C)=O)cc2OC[C@@H](C)N(CCC(F)(F)F)C[C@@H]1C	0	0	-1	3	-17	-7
O=C(c1cnccn1)N1CC[C@@H]2[C@@H](CO)Nc3ccc(-c4ccccc4)cc3[C@@H]21	0	0	2	-2	-15	20
CC(C)NC(=O)N(C)C[C@@H]1Oc2ccccc2CC(=O)N(C)C[C@@H]1C	.	.	1	.	.	.
Cc1cccc2c3c([nH]c12)[C@H]1CCC(=O)N1CC3	.	0	.	-4	.	.
Cc1cc(C)n2c(SCC(O)=C(C#N)c3nc4ccccc4[nH]3)nnc2n1	1	0	7	.	-3	-1
COc1ccc(C(=O)c2cn[nH]c2-c2cc(Cl)ccc2O)cc1	.	.	.	.	-9	144*
CC(=O)c1cccc(NC(=O)N2CCCC2C(=O)Nc2cc(C)ccc2C)c1 (stereo not given)	.	.	.	.	.	115*
Cc1noc(C)c1S(=O)(=O)N(C)C[C@H]1Oc2ccc(NC(=O)Cn3cnnn3)cc2CC(=O)N([C@H](C)CO)C[C@H]1C	-8	0	2	28*	.	7
O=C(NCC(=O)N1CCN(C(c2ccccc2)c2ccccc2)CC1)c1ccccc1Br	.	0	-2	20*	6	24
C[C@H]1CCCCO[C@H](CN(C)Cc2ccc(C(F)(F)F)cc2)[C@@H](C)CN([C@@H](C)CO)C(=O)c2cc(NC(=O)CCCN(C)C)ccc2O1	0	0	5	-4	.	.
Cc1onc(-c2ccccc2)c1C(=O)Nc1ccccc1N1CCOCC1	.	.	.	.	3	6
C/C=C/c1ccc([C@@H]2[C@H](CO)N(C(=O)CC)C23CN(C(=O)c2ccccc2)C3)cc1	0	1	-2	1	.	.
COc1ccc(N(C(=O)CCl)C(C(=O)NCCc2ccccc2)c2cccs2)cc1Cl (stereo not given)	.	0	-12	0	34*	.
C[C@@H]1CN([C@H](C)CO)C(=O)Cc2cc(NC(=O)C3CCCCC3)ccc2O[C@H]1CN(C)Cc1ccc(Cl)c(Cl)c1	0	0	1	10	-1	139*
COc1ccccc1NC(=S)NC1CC2CCC1C2 (stereo not given)	1	0	11	.	4	126*
COc1cccc(CNC(C)C(=O)Nc2ccc3c(c2)OCCO3)c1 (stereo not given)	-2	0	7	.	.	.
CO[C@H]1CN(C)C(=O)c2cc(NC(=O)c3cnccn3)ccc2OC[C@@H](C)N(C(C)=O)C[C@H]1C	0	0	2	.	9	-9
C=CCN1C(=O)C2(NC(=O)c3ccccc3N2)c2ccccc21 (stereo not given)	-1	43*	18	-5	9	-4
CCOc1ccccc1NC(=O)C1CCN(c2ccc(S(=O)(=O)N3CCCC3)cc2)CC1	.	0	10	17*	.	2
O=C(CNCc1cccc2ccccc12)Nc1ccccc1[N+](=O)[O-]	5	0	-31*	-4	6	.
SMILES	E-selectin induc	FGF22 binding	Ecoli rRNA inh	SIRT5 inh	FN deposit inh	Statin myotox sup
Cc1nc(S/C(=C/c2ccc(OCc3ccc(C(=O)O)cc3)cc2)C(=O)O)n[nH]1	0	1.5*	1	6	-6	.
O=C(CSc1ncnc2ccccc12)Nc1cccc(S(=O)(=O)N2CCCC2)c1	.	43*	5	0	-5	.
COc1ccccc1NC(=O)N[C@@H]1CC[C@@H](CC(=O)N[C@@H](C)c2ccccc2)O[C@H]1CO	-1	0	3	3	-14	-1
Cc1cc(=O)oc2c3c(cc(OCC(=O)NC(Cc4ccc(Cl)cc4)C(=O)O)c12)OC(C)(C)CC3 (stereo not given)	.	1	-38*	-58	.	0
CC1=Nc2ccccc2N=C(NC(=O)c2ccccc2)C1c1ccc(Cl)cc1 (stereo not given)	.	0	-28	0	-6	2
Cc1ccc2nc(/C(C#N)=C/c3ccccc3C(=O)O)[nH]c2c1	9	0	0	5	-3	0
C[C@@H]1CN([C@@H](C)CO)C(=O)Cc2cc(NS(=O)(=O)c3ccccc3)ccc2O[C@H]1CN(C)Cc1ccc(Cl)c(Cl)c1	0	0	1	20*	2	-34
CC(SC(C)C(=O)NN=Cc1ccc(F)cc1)C(=O)NN=Cc1ccc(F)cc1 (stereo not given)	.	0	6	-2	2	122*
CC(=O)N(C)C[C@H]1Oc2ncc(-c3cccc(F)c3)cc2C(=O)N([C@H](C)CO)C[C@H]1C	0	0	1	-3	-6	-2
C[C@H](CO)N1C[C@H](C)[C@H](CN(C)C(=O)C2CCOCC2)Oc2ncc(C3=CCCC3)cc2C1=O	0	0	2	-1	.	2
CCCCn1c(CCc2ccccc2)nc2cc3[nH]c(=O)c(C(C)C)nc3cc21	0	0	9	-1	-8	119*
